# Measurements taken from ChEMBL document CHEMBL2062483, “Design of Bcl-2 and Bcl-xL inhibitors with subnanomolar binding affinities based upon a new scaffold” (J Med Chem, 2012).
# Active and inactive are the calls of the source. The rule behind the calls is not given here.
# What was measured:
# [1] = Growth inhibition of human NCI-H146 cells after 4 days by WST8 assay; format: functional, cell-based; settings: NCI-H146, 96 h
# NCI-H1417 = assay: Growth inhibition of human NCI-H1417 cells after 4 days by WST8 assay; format: functional, cell-based; settings: NCI-H1417, 96 h
# [2] = biological target: Apoptosis regulator Bcl-2 (Homo sapiens, UniProt P10415); assay: Binding affinity to N-terminus 6X His-tagged human Bcl2 expressed in Escherichia coli BL21 (DE3) cells after 2 hrs by fluorescence polarization assay
# How it was run: (§1)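 Competitive FP binding: serially diluted inhibitor in DMSO added to preincubated protein/fluorescent probe complex, 2 h at room temperature with gentle shaking. Final protein/probe: Bcl-2 1.5 nM/1 nM; Bcl-xL 10 nM/2 nM; Mcl-1 20 nM/2 nM. IC50 from nonlinear regression; Ki calculated from IC50, probe Kd and protein/probe concentrations.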
# Bcl-2-like protein 1 = Bcl-2-like protein 1 (Homo sapiens, UniProt Q07817); assay: Binding affinity to N-terminus 8X His-tagged human Bcl-xL expressed in Escherichia coli BL21 (DE3) cells after 2 hrs by fluorescence polarization assay; how it was run: as §1
# [3] = biological target: Induced myeloid leukemia cell differentiation protein Mcl-1 (Homo sapiens, UniProt Q07820); assay: Binding affinity to N-terminus 8X His-tagged human Mcl1 expressed in Escherichia coli BL21 (DE3) cells after 2 hrs by fluorescence polarization assay; how it was run: as §1
# NCI-H146 [4] = assay: Cytotoxicity against human NCI-H146 cells assessed as cell death after 24 hrs by trypan blue assay; format: functional, cell-based
# How it was run: (§2)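 H146 cells exposed to compound for 24 h, then harvested and stained with trypan blue. Cells staining blue or looking morphologically unhealthy were scored dead; at least 100 cells counted per sample.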
# NCI-H146 [5] = assay: Induction of apoptosis in human NCI-H146 cells assessed as PARP cleavage at 100 nM after 24 hrs by Western blot analysis; format: functional, cell-based
# How it was run: (§3)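 H146 cells treated 24 h, lysed on ice 20 min in RIPA buffer (1% NP40, 0.5% Na-deoxycholate, 0.1% SDS in PBS) with 1 μmol/L PMSF and protease inhibitors. Lysates cleared, protein quantified, run on 4–20% SDS-PAGE, blotted to PVDF, blocked in 5% milk. Rabbit anti-PARP and anti-caspase-3, GAPDH loading control; HRP secondary with chemiluminescent detection.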
# NCI-H146 [6] = assay: Induction of apoptosis in human NCI-H146 cells assessed as caspase 3 cleavage at 100 nM after 24 hrs by Western blot analysis; format: functional, cell-based; how it was run: as §3
# NCI-H146 [7] = assay: Cytotoxicity against human NCI-H146 cells assessed as cell death at 30 to 100 nM after 24 hrs by trypan blue assay; format: functional, cell-based; how it was run: as §2
# [8] = Cytotoxicity against human NCI-H146 cells assessed as cell death at 300 nM after 24 hrs by trypan blue assay; format: functional
# How it was run: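 H146 human small cell lung cancer line, grown in RPMI-1640 with 10% FBS, exposed to compound for 24 h. Cells then harvested and stained with trypan blue. Blue-stained or morphologically unhealthy cells counted as dead, with at least 100 cells scored per sample.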
# Sequence of Bcl-2-like protein 1 (Q07817 whole entry): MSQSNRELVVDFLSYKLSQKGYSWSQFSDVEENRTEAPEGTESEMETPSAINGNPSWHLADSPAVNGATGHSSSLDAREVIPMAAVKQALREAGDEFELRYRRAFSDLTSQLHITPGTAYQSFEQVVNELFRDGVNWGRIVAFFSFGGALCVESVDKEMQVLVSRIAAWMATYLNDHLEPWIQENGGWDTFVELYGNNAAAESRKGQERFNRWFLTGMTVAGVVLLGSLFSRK
# Sequence of Apoptosis regulator Bcl-2 (P10415 whole entry): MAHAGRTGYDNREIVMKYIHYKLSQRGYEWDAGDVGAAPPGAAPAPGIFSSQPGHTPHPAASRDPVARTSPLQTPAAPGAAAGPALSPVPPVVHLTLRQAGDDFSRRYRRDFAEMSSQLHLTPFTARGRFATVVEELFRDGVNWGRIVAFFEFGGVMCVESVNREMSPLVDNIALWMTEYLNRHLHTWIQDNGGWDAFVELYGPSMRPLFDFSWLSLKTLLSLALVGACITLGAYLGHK
# Sequence of Induced myeloid leukemia cell differentiation protein Mcl-1 (Q07820 whole entry): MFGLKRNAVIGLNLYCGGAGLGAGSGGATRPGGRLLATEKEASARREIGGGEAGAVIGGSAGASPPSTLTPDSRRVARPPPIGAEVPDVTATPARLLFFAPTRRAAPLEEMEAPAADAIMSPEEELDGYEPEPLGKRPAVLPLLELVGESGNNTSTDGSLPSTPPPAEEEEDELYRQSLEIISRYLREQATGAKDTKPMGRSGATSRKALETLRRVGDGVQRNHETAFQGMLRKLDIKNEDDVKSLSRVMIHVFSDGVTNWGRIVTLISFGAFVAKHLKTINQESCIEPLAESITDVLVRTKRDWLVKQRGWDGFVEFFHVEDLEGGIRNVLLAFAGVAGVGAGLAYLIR
IC50 (NCI-H1417) [nM],IC50 [2] [nM],IC50 (Bcl-2-like protein 1) [nM],Ki (Bcl-2-like protein 1) [nM],IC50 [3] [nM],Ki [2] [nM],SMILES,IC50 [1] [nM],Activity (NCI-H146 [4]),Activity (NCI-H146 [5]),Activity (NCI-H146 [6]),Activity (NCI-H146 [7]),Activity [8] [%]
130,,,,,,CN(C)CC[C@H](CSc1ccccc1)Nc1ccc(S(=O)(=O)NC(=O)c2ccc(N3CCN(Cc4ccccc4-c4ccc(Cl)cc4)CC3)cc2)cc1[N+](=O)[O-] [ABT 737],97,,,,,
> 10000,> 100000,238000,75000,> 100000,,CN(C)CC[C@H](CSc1ccccc1)Nc1ccc(S(N)(=O)=O)cc1[N+](=O)[O-],> 10000,,,,,
> 10000,> 100000,547000,166000,> 100000,,CN(C)CC[C@H](CSc1ccccc1)Nc1ccc(S(=O)(=O)Nc2ccccc2)cc1[N+](=O)[O-],> 10000,,,,,
> 10000,85.3,88.3,24.7,> 10000,21.8,CN(C)CC[C@H](CSc1ccccc1)Nc1ccc(S(=O)(=O)Nc2ccc(N3CCN(Cc4ccccc4-c4ccc(Cl)cc4)CC3)cc2)cc1[N+](=O)[O-],> 10000,,,,,
650,5.3,6.3,< 1,> 2000,1.2,CNC(=O)c1c(-c2cccc(N3CCN(c4ccc(NS(=O)(=O)c5ccc(N[C@H](CCN(C)C)CSc6ccccc6)c([N+](=O)[O-])c5)cc4)CC3)c2)c(-c2ccc(Cl)cc2)cn1C,400,,,,,
552,1.7,3.6,< 1,> 2000,< 0.6,CN(C)CC[C@H](CSc1ccccc1)Nc1ccc(S(=O)(=O)Nc2ccc(N3CCN(c4cccc(-c5c(-c6ccc(Cl)cc6)cn(C)c5C(=O)O)c4)CC3)cc2)cc1[N+](=O)[O-],340,Dose-dependent effect,Active,Active,,
7300,45.8,12.6,1.7,> 2000,11.6,CCOC(=O)c1c(-c2cccc(N3CCN(c4ccc(NS(=O)(=O)c5ccc(N[C@H](CCN(C)C)CSc6ccccc6)c([N+](=O)[O-])c5)cc4)CC3)c2)c(-c2ccc(Cl)cc2)cn1C,4900,,,,,
> 10000,1.4,4.8,< 1,> 10000,< 0.6,CN(C)CC[C@H](CSc1ccccc1)Nc1ccc(S(=O)(=O)Nc2ccc(-c3cn(-c4cccc(-c5c(-c6ccc(Cl)cc6)cn(CC[C@H](O)CO)c5C(=O)NCCCN5CCN(C)CC5)c4)nn3)cc2)cc1[N+](=O)[O-],> 10000,,,,,
1800,1.3,6.2,< 1,> 10000,< 0.6,CN(C)CC[C@H](CSc1ccccc1)Nc1ccc(S(=O)(=O)Nc2ccc(N3CCN(c4cccc(-c5c(-c6ccc(Cl)cc6)cn(CC[C@H](O)CO)c5C(=O)NCCCN5CCN(C)CC5)c4)CC3)cc2)cc1[N+](=O)[O-],2000,,,,,
> 10000,1.9,5.7,< 1,> 10000,,CN(C)CC[C@H](CSc1ccccc1)Nc1ccc(S(=O)(=O)NC(=O)c2ccc(C#Cc3cccc(-c4c(-c5ccc(Cl)cc5)cn(CC[C@H](O)CO)c4C(=O)NCCCN4CCN(C)CC4)c3)cc2)cc1[N+](=O)[O-],> 10000,,,,,
3300,33.9,7.6,< 1,> 10000,8.5,CN(C)CC[C@H](CSc1ccccc1)Nc1ccc(S(=O)(=O)Nc2ccc(N3CCN(c4ccc(-c5c(-c6ccc(Cl)cc6)cn(CC[C@H](O)CO)c5C(=O)NCCCN5CCN(C)CC5)cc4)CC3)cc2)cc1[N+](=O)[O-],2500,,,,,
> 10000,6.6,12.6,1.7,> 10000,1.5,CN(C)CC[C@H](CSc1ccccc1)Nc1ccc(S(=O)(=O)Nc2ccc(C#Cc3cccc(-c4c(-c5ccc(Cl)cc5)cn(CC[C@H](O)CO)c4C(=O)NCCCN4CCN(C)CC4)c3)cc2)cc1[N+](=O)[O-],> 10000,,,,,
> 10000,,,,> 100000,,CN(C)CC[C@H](CSc1ccccc1)Nc1ccc(S(=O)(=O)Nc2ccc(N3CCNCC3)cc2)cc1[N+](=O)[O-],> 10000,,,,,
> 10000,213000,453000,,> 100000,78000,CN1CCN(CCCNC(=O)c2c(-c3ccccc3)c(-c3ccc(Cl)cc3)cn2CC[C@H](O)CO)CC1,> 10000,,,,,
650,0.6,4.9,< 1,> 10000,< 0.6,CN(C)CC[C@H](CSc1ccccc1)Nc1ccc(S(=O)(=O)Nc2ccc(N3CCN(c4cccc(-c5c(-c6ccc(Cl)cc6)cn(C)c5C(=O)NCCCN5CCN(C)CC5)c4)CC3)cc2)cc1[N+](=O)[O-],430,,,,,
> 10000,82.6,34.4,8.3,> 2000,21.1,CN(C)CC[C@H](CSc1ccccc1)Nc1ccc(S(=O)(=O)Nc2ccc(N3CCN(c4cccc(-c5cn(C)cc5-c5ccc(Cl)cc5)c4)CC3)cc2)cc1[N+](=O)[O-],> 10000,,,,,
> 10000,8.7,6.1,< 1,> 10000,2,CN(C)CC[C@H](CSc1ccccc1)Nc1ccc(S(=O)(=O)NC(=O)c2ccc(N3CCN(c4cccc(-c5c(-c6ccc(Cl)cc6)cn(CC[C@H](O)CO)c5C(=O)NCCCN5CCN(C)CC5)c4)CC3)cc2)cc1[N+](=O)[O-],> 10000,,,,,
> 10000,60.6,44.1,11.3,> 10000,15.4,CN(C)CC[C@H](CSc1ccccc1)Nc1ccc(S(=O)(=O)Nc2ccc(NCCNc3cccc(-c4c(-c5ccc(Cl)cc5)cn(CC[C@H](O)CO)c4C(=O)NCCCN4CCN(C)CC4)c3)cc2)cc1[N+](=O)[O-],> 10000,,,,,

SMILES,IC50 (NCI-H1417) [nM],IC50 [2] [nM],IC50 (Bcl-2-like protein 1) [nM],Ki (Bcl-2-like protein 1) [nM],IC50 [3] [nM],Ki [2] [nM],IC50 [1] [nM],Activity (NCI-H146 [4]),Activity (NCI-H146 [5]),Activity (NCI-H146 [6]),Activity (NCI-H146 [7]),Activity [8] [%]
CCc1c(-c2ccc(Cl)cc2)c(-c2cccc(N3CCN(c4ccc(NS(=O)(=O)c5ccc(N[C@H](CCN(C)C)CSc6ccccc6)c([N+](=O)[O-])c5)cc4)CC3)c2)c(C(=O)O)n1C,,,7.5,< 1,> 2000,,,Dose-dependent effect,Active,Active,Active,>70
